In the library only some 1.9% were active in any assay of this set; here they are far more common.
UBC13 polyUb: blocks human UBC13 polyubiquitin chain formation; P61088; TR-FRET; inhibition, % at 20 µM; 330,000 tested, 0.47% active; AID 485273; in the data active means inhibition above about 45%, passing the limit was not always enough; inconclusive means no clear call, values can overlap the other calls
Target sequence (P61088 whole entry, looked up): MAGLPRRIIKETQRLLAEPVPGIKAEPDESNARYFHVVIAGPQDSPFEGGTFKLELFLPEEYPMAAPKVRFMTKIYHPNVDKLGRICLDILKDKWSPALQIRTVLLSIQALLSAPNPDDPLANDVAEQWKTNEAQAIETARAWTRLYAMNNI
Neddylation inh: blocks human cullin neddylation; P61081+Q13564; TR-FRET cullin neddylation, biochemical; inhibition, % at 25 µM; 360,000 tested, 0.58% active; in the data active means inhibition above about 36%
SR-BI DiI-HDL act: activators of SR-BI mediated HDL lipid uptake | AID 504775 | activation, % at 12.5 µM | CHO ldlA[mSR-BI] cells, DiI-HDL uptake fluorescence, 3 h; 100 = double the neutral-control signal | 320,000 tested, 0.096% active;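 active means mean replicate activation of at least 60% and every replicate at or above 60%; inconclusive means mean or all-replicate condition met, but not both; inactive means mean below 60% and not all replicates reaching 60%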;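 further: 0% = median plate neutral-control signal and 100% = twice that signal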
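System: LDL receptor-deficient CHO ldlA cells overexpressing murine SR-BI | Timing: 3 h uptake period with compound, 37 °C | Medium: HEPES-buffered (25 mM, pH 7.4) F12 plus 0.5% BSA | Dosing: Single-point compound dose | Signal: Bottom-read fluorescence, 550/595 nm | Read-out: Retained DiI signal reflecting DiI-HDL uptake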
SR-BI DiI inh: blocks mouse SR-BI lipid uptake from DiI-HDL | AID 488896 | 320,000 tested, 0.96% active | inhibition, % at 12.5 µM | Q61009 | ldlA[mSR-BI] CHO cells, DiI-HDL uptake fluorescence, 3 h;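 active means mean replicate inhibition of at least 70% and a set share of replicates each scoring 70 or more; inconclusive means meets just one of the two criteria; inactive means fails both criteria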;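 further: 0% = median of neutral control wells and 100% = median of positive control wells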
Target sequence (Q61009 whole entry, looked up): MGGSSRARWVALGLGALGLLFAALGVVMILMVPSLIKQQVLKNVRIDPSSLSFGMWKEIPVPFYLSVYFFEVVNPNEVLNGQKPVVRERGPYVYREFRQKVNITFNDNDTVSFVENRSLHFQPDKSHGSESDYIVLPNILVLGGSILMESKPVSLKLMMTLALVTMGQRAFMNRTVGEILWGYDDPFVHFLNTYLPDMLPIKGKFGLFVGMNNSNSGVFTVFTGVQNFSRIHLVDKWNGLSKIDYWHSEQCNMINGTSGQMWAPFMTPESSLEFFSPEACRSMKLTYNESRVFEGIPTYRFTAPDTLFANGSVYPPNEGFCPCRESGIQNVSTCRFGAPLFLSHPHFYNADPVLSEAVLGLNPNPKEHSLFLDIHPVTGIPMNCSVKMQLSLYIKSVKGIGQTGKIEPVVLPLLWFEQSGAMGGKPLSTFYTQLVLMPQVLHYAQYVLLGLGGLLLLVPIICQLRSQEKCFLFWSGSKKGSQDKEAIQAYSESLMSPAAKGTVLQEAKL
An asterisk follows results filed as active; i = inactive; ? = inconclusive; / = not tested or not shown.

SMILES	UBC13 polyUb	Neddylation inh	SR-BI DiI-HDL act	SR-BI DiI inh
OC[C@@H]1CN(CCNc2ccccc2)C[C@H](n2cnc3c(NCc4ccncc4)ncnc32)O1	/	2.0	/	/
CC(CC(=O)c1ccccc1)=NCCCN=C(C)CC(=O)c1ccccc1	/	16.6	/	/
CC1CCCC(NC(=O)CCNC(=O)c2ccccc2Cl)C1C (stereo not given)	3.8	-3.0	-9.2	9.2
COc1ccccc1C(=O)Nc1cc2cc(Br)ccc2oc1=O	4.9	31.1	-15.0	99.8*
COc1ccc(/C=C2\Sc3ccc(C(=O)NCc4cccnc4)cc3N(C)C2=O)cc1OC	15.4	-6.5	-73.9	73.9*
CCC(=O)Nc1ccc(Cl)c(NC(=S)NC(=O)c2cc3ccccc3o2)c1	-16.4	0.6	-14.4	14.4
Cc1ccc(C)c(OCC(=O)Nc2ccccc2C(=O)N2CCOCC2)c1	-3.4	6.0	-15.7	15.7
Cc1ccc(OCCSc2ncnc3sc(C)c(C)c23)cc1C	-1.9	-126.8	950.0*	i
COc1cc2c3nnc(-c4ccccc4)c-3cn(Cc3ccc(F)cc3)c2cc1OC	20.0	/	41.5	-41.5
COc1ccc(C(=O)Nc2sc3c(c2C#N)CCN(C(C)=O)C3)cc1	-24.4	16.6	-76.0	76.0*
Cc1ccc(O)c(CNc2ccccn2)c1	4.1	2.4	-4.5	4.5
N/C(=N\OC(=O)c1ccc2ccccc2c1)c1ccccc1Cl	5.0	-22.1	/	16.3
O=C(N/N=C/c1cc(Br)cc(Br)c1O)c1cccc(N2CCCC2=O)c1	-24.8	21.1	-131.5	131.5*
C=CCNC(=S)N/N=C/c1ccc(N(CC)Cc2ccccc2)cc1	1.8	56.3*	-29.4	29.4
CCOC(=O)c1c(NC(=O)Nc2ccccc2)sc(C)c1C	17.9	-25.5	-85.5	85.5*
CC(O)Cn1c(N2CCCC2)nc2c1c(=O)[nH]c(=O)n2C (stereo not given)	-8.1	-10.1	6.4	-6.4
CCOc1cccc(CNCCO)c1OCc1ccc(Cl)cc1Cl	15.4	-1.5	18.7	-18.7
N#Cc1ccccc1NC(=O)CNc1ccccc1N1CCCCC1	9.1	10.6	-80.6	80.6*
COc1ccc(C(=O)Nc2ccccc2N2CCOCC2)cc1Br	-6.5	10.3	-79.9	79.9*
C=CS(=O)(=O)N(Cc1ccc(Cl)c(Cl)c1)C[C@@H](O)CO	/	1.7	29.5	-29.5
Cc1cccc2c1-c1sc(C(=O)Nc3cccc([N+](=O)[O-])c3C)cc1CO2	6.1	7.5	-72.6	72.6*
CN(c1ccccc1)S(=O)(=O)c1cccc(C(=O)Nc2ccc(N3CCOCC3)cc2)c1	-2.8	3.2	-86.1	86.1*
CC(C)(C)C1CCC2(CC1)C(Nc1cccc(C(F)(F)F)c1)=NC(=S)N2CC#N (stereo not given)	1.6	6.8	151.8*	-151.8
CN(c1ccc(C(=O)COC(=O)C2CC2)cc1)S(C)(=O)=O	5.0	-3.1	16.0	-16.0
CCOc1cc2[nH]c(=S)n(C3CCN(Cc4ccccc4)CC3)c(=O)c2cc1OCC	-10.5	-14.8	-74.5	74.5*
SMILES	UBC13 polyUb	Neddylation inh	SR-BI DiI-HDL act	SR-BI DiI inh
CCOC(=O)N1CCN(S(=O)(=O)c2ccc(C(=O)NNc3nc4c(C)cccc4s3)cc2)CC1	-79.1	7.8	-102.5	102.5*
CCC(=O)N1CCC1(C)C(=O)Nc1cccc2c1CCCC2 (stereo not given)	/	-0.2	/	/
COc1ccc(OC)c(-c2csc(NC(=O)C3CSC4(C)CCC(=O)N34)n2)c1 (stereo not given)	-8.8	3.6	-82.3	82.3*
CC(C)(C)NC(=O)C[C@H]1C[C@H](C(=O)N2CCOCC2)[C@@]2(C)c3[nH]c4ccc(Cl)cc4c3CCN2C1=O	/	2.1	-6.5	6.5
COc1ccccc1Nc1nc(-c2sc(NC(=O)c3ccc([N+](=O)[O-])cc3)nc2C)cs1	-71.7	/	/	/
CCOc1cccc(CNc2ccc(O)cc2)c1OCc1ccc(Cl)cc1Cl	4.3	-4.7	-80.3	80.3*
COc1c(/C=N/NC(=O)c2ccncc2)c(CCN(C)C(C)=O)cc2c1OCO2	-4.1	-1.6	145.3*	-145.3
CCOc1cccc2cc(-c3nnc(NCc4ccco4)s3)c(=O)oc12	-26.3	/	-8.8	8.8
CCCn1c(Sc2nnnn2-c2ccccc2)n[nH]c1=O	0.7	0.6	79.6*	-79.6
Cc1ccc(S(=O)(=O)N(C)C)cc1NC(=O)CN1C(=O)NC2(CCCCCCC2)C1=O	-3.2	2.2	-10.1	10.1
Cc1ccc(C(=O)Nc2ccc(Nc3ccccc3)cc2)cc1C	-3.3	15.7	-99.4	99.4*
CCN1C(=O)c2cccc3c(S(=O)(=O)NCc4ccccc4)ccc1c23	9.3	56.7*	-18.9	18.9
Cc1ccc(NC(=O)c2ccc(N/N=C/c3cccc(O)c3)c([N+](=O)[O-])c2)cc1	-73.3	-30.1	-95.3	95.3*
O=C(N/N=C/c1cc2c(cc1Br)OCO2)c1ccccn1	0.5	-8.9	/	/
CCc1nc2ccc(C(=O)N3CCN(S(=O)(=O)CC)CC3)cn2c1N(C)C(=O)c1cccc(OC)c1	/	4.2	/	/
CCN1/C(=C\C(=S)Nc2ccccc2)Sc2ccccc21	9.5	-155.1	-80.5	80.5*
C/C(=N\NC(=O)c1cc(-c2cccnc2)nc2ccccc12)c1ccccc1O	-15.0	2.2	-106.6	106.7*
O=C(c1ccco1)N1CCN(C(=O)C2CCCc3c2[nH]c2ccc(Cl)cc32)CC1 (stereo not given)	24.3	-1.3	-82.9	82.9*
COc1ccccc1NC(=O)Nc1nc(CC(=O)N2CCN(c3ccc(F)cc3)CC2)cs1	9.7	10.7	-76.0	76.0*
CCCCC(C(=O)NC1CCCC1)N(Cc1ccccc1)C(=O)c1snc(C(N)=O)c1N (stereo not given)	13.8	21.6	17.6	-17.6
COc1ccc(Nc2ccnc3ccccc23)cc1	1.8	-16.0	1.8	-1.8
Cc1ccsc1C(=O)OCc1nc2ccsc2c(=O)[nH]1	1.6	-0.4	12.8	-12.8
O=C(/C=C/c1ccccc1)Nc1ccc2c(c1)C(=O)NC2=O	-9.3	43.8*	-7.8	7.8
CC(C)C[C@@H](COCc1ccc([N+](=O)[O-])cc1)N1CCN(C(=O)c2ccc(C(F)(F)F)cc2)CCC1=O	/	-12.6	/	/
COc1cc(/C=C(\CCC(=O)O)c2nc3ccccc3s2)ccc1OCC(=O)Nc1c(Cl)cccc1Cl	1.5	43.7*	-60.9	60.9
SMILES	UBC13 polyUb	Neddylation inh	SR-BI DiI-HDL act	SR-BI DiI inh
O=C(OCc1ccc(C(=O)c2ccccc2)cc1)c1cccc(-c2nnc(-c3ccccc3)o2)c1	-16.5	-105.6	7.8	-7.8
C[C@@H]1CN([C@H](C)CO)C(=O)CCCn2cc(nn2)CO[C@H]1CN(C)C(=O)Nc1cccc(F)c1	/	1.3	/	/
S=C(c1cccs1)N1CCN(c2ccccc2)CC1	/	-3.2	4.2	-4.2
CCOC(=O)c1oc2ccccc2c1NC(=O)c1ccc2c(c1)OCO2	7.2	7.6	-36.7	36.7
Cc1cccnc1C1=NOC(Cc2ccccc2)C(=O)N1C (stereo not given)	/	-6.0	/	/
CCOc1ccccc1N1CCN(C2=C(NS(=O)(=O)c3cccs3)C(=O)c3ccccc3C2=O)CC1	-67.2	-21.3	-81.3	81.3*
CC(C)N1CCc2c(sc(NC(=O)c3nc4ccccc4s3)c2C(N)=O)C1	1.8	-15.5	-2.0	2.0
